AF4-AF9 inh – inhibitors of AF4 peptide binding to AF9, primary screen, biochemical, AlphaScreen, biotin-AF4 peptide, FLAG-AF9, single point. Protein AF-9 (Homo sapiens), P42568. inhibition, % at 10 µM. 0.47% of 350,000 active;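 active = every replicate reaching a set inhibition limit, whatever the replicate mean, cut at about 25% in these data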;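 note: 0% = plate neutral control median and 100% = total signal loss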
S100A4 inh HTS – inhibitors of S100A4-myosin IIA peptide binding, primary screen, biochemical, fluorescence polarization, TAMRA-MyoIIA peptide; 0.14% of 360,000 active; Protein S100-A4 (Homo sapiens), P26447; inhibition, % at 10.7 µM; AID 652163, 2013;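 active = mean inhibition of at least 70% across replicates, with every replicate also reaching that level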
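Material: S100A4 monomer protein / Buffer or medium: 50 mM HEPES pH 7.2, 10 mM CaCl2, 100 mM KCl / Times: 5 min incubation before reading / Benchmarks: neutral control DMSO, positive control TFP / Reagent: labelled myosin peptide probe, 5 nM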
GSIS activator – GLuc luminescence reporter in INS-1E cells, primary screen for activators of glucose-dependent secretion of insulin | INS-1E GLuc reporter insulin secretion, 2-3 h | activation, % at 16.6 µM | 0.61% of 370,000 active | AID 743287, 2014;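 active = lowest replicate activation of at least 40%, so every replicate reaches that level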;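 note: 0% = median of neutral control wells and 100% = median of IBMX positive control wells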
ERAP1 HTS inh – human ERAP1 aminopeptidase inhibitors, primary screen, biochemical, single point, plate reader; Endoplasmic reticulum aminopeptidase 1 (Homo sapiens), Q9NZ08; recombinant ERAP1, Leu-AMC fluorescence, 60 min; inhibition, % at 10.7 µM; 0.15% of 340,000 active; AID 652197, 2013;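 active = mean replicate inhibition of at least 30%, or all replicates individually reaching that 30% level; inactive = mean below 30% and not every replicate reaching it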;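 note: 0% = neutral control wells and 100% = L-leucinethiol positive control wells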
Target sequence (Q9NZ08 whole entry, looked up): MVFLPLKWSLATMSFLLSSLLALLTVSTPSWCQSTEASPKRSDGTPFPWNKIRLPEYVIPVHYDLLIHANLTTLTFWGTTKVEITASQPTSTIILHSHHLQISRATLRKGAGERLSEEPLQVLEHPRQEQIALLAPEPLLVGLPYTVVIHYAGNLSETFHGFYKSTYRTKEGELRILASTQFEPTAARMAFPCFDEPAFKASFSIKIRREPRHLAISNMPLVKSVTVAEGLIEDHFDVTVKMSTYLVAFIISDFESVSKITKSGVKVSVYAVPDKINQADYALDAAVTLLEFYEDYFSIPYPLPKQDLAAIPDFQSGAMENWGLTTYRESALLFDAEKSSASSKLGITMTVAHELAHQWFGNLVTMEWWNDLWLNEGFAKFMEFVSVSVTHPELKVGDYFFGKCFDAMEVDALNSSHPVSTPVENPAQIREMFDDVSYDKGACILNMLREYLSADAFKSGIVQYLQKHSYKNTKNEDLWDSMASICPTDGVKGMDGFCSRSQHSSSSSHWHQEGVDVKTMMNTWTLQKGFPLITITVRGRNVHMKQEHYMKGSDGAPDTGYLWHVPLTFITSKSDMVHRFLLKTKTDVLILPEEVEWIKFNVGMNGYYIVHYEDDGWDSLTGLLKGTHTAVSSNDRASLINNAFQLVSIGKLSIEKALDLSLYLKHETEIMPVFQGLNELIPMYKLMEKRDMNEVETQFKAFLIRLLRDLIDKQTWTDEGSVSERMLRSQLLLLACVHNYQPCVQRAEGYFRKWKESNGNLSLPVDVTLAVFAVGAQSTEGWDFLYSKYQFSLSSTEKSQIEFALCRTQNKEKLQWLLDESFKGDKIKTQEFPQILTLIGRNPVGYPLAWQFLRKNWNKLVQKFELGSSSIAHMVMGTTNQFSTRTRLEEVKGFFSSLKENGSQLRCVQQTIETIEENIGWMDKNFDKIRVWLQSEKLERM
RAD52 inh – RAD52 DNA annealing inhibitors, primary screen, biochemical, FRET, single point, set 2. DNA repair protein RAD52 homolog (Homo sapiens), P43351. recombinant RAD52 DNA annealing, FRET fluorescence. inhibition, % at 18.7 µM. 0.46% of 360,000 active;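 active = every replicate showing at least 50% inhibition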
* marks the source's active call; other numbers are inactive results; ? = inconclusive; . = not tested or not shown; ! = not active in a repeat. Hits are enriched below; roughly 1.5% of the tested compounds scored in any of these assays.

SMILES	AF4-AF9 inh	S100A4 inh HTS	GSIS activator	ERAP1 HTS inh	RAD52 inh
COc1cccc(C#Cc2ccc([C@H]3[C@@H](CO)N4C(=O)CN(S(=O)(=O)c5ccccc5C)C[C@@H]34)cc2)c1	-1	14	-29	-2	-18
C[C@@H]1CN([C@@H](C)CO)C(=O)c2cc(NC(=O)c3ccccc3)ccc2O[C@@H](C)CCCCO[C@@H]1CN(C)Cc1ccncc1	-1	32	-7	-1	-3
COc1ccc(CCNC(=O)C(C)Sc2ccc(C)cc2)cc1OC (stereo not given)	.	.	53*	.	.
CC(=Nc1ccccc1)C1=C(O)CCCC1=O	-5	-8	4	36*	-10
C/C=C/c1ccc([C@H]2[C@@H](CO)N(C(=O)Nc3ccccc3F)[C@H]2C#N)cc1	4	89*	-11	1	-27
CC(C)NC(=O)N(C)C[C@@H]1Oc2ccc(N(C)C)cc2CC(=O)N(C)C[C@H]1C	.	.	6	.	.
COc1cccc(C#Cc2ccc3c(c2)O[C@H](CN(C)C)[C@@H](C)CN([C@H](C)CO)S3(=O)=O)c1	9	-7	4	4	-32
COc1ccc(C(=O)NCC(=O)OCCCOC(=O)CNC(=O)c2ccc(OC)c(OC)c2)cc1OC	-2	-1	-3	15	1
COc1ccc(/C=N/NC(=O)c2ccc(COc3ccccc3Cl)o2)c(OC)c1C	.	.	152*	.	.
CN1CCN(C(=O)CCCN2C(=O)/C(=C/c3cccc(Br)c3)SC2=S)CC1	27*	-3	-7	12	-5
C[C@@H]1CCCCO[C@@H](CN(C)Cc2ccc3c(c2)OCO3)[C@H](C)CN([C@@H](C)CO)C(=O)c2cc(NC(=O)NC3CCCCC3)ccc2O1	7	10	-11	1	18
FC(F)(F)c1ccc(Cl)c(-n2c(Cc3cccs3)n[nH]c2=S)c1	-4	-5	41*	5	-12
COc1cc(/C=N/NC(=O)CNC(=O)c2ccncc2)ccc1O	-2	-1	12	-3	-12
COc1ccc(C(=Cc2ccccc2)C(=O)O)cc1	0	5	.	0	-13
CC(C)NC(=O)N(C)C[C@@H]1Oc2ncccc2C(=O)N(C)C[C@H]1C	.	.	12	.	.
CC(C)CNC(=O)c1cccc2c1-c1ccccc1C2=O	42*	-2	31	0	-4
CO[C@@H]1CC[C@@H]2CCN(C)C(=O)[C@@H](C)[C@H](OC)CN(C)C(=O)c3cc(C#N)ccc3OC[C@@H]1O2	0	12	16	-1	3
COc1ccc(C(=O)NC(=S)Nc2ccc3c4c(cccc24)CC3)cc1OC	.	.	96*	.	.
C/C=C/c1ccc([C@H]2[C@@H](CO)N3CCCCN(C(=O)Nc4cc(F)ccc4F)C[C@@H]23)cc1	10	1	-17	-2	-17
O=C(O)[C@H]1[C@H](CO)[C@H]2Cn3c(ccc(/C=C/c4ccccc4)c3=O)[C@H]2N1C(=O)C1CCCC1	-8	-5	3	2	-23
CN1/C(=C\C=C(C#N)C#N)C(C)(C)c2ccccc21	-1	160*	-6	-2	-129
N#Cc1ccc(-c2ccc(C3[C@@H]4CN(C(=O)c5ccc6c(c5)OCO6)C[C@H]3N4)cc2)cc1 (stereo not given in full)	-5	-7	7	2	56*!
O=C(Nc1ccccc1)N1C[C@@H]2N[C@H](C1)C2c1ccc(-c2cccnc2)cc1 (stereo not given in full)	-5	6	5	0	6
C[C@@H]1CN([C@H](C)CO)C(=O)c2cc(NS(=O)(=O)c3cccs3)ccc2O[C@@H](C)CCCCO[C@@H]1CN(C)C(=O)CCCN(C)C	-2	1	25	0	-6
CN(C)C(=O)c1ccc(-c2ccc(C3[C@@H]4CN(S(=O)(=O)c5ccccc5)C[C@H]3N4)cc2)cc1 (stereo not given in full)	-10	-40	-11	0	18
SMILES	AF4-AF9 inh	S100A4 inh HTS	GSIS activator	ERAP1 HTS inh	RAD52 inh
CCCN1[C@@H]2c3ccc(-c4ccncc4)c(=O)n3C[C@H]1[C@H](CO)[C@H]2C(=O)N1CCCCC1	-1	16	-1	1	-2
N#Cc1cccc(Oc2ccc(-c3cnc4ccccc4n3)cc2)c1C#N	.	.	87*	.	.
CC(C)c1c(O)c2c(n(-c3ccccc3)c1=O)CCCC2	.	.	61*	.	.
CN(C)CC#Cc1ccc([C@H]2[C@@H](CO)N3CCCCN(C(=O)C4CCCC4)C[C@@H]23)cc1	-3	-5	.	1	9
COc1ccc(-c2ccc3c(c2)[C@@H]2[C@@H](CCN2S(=O)(=O)c2ccc(F)cc2)[C@@H](CO)N3C)cc1	7	-7	-48	-2	90*
Cc1cc(C(=O)N2CCN(C(c3ccccc3)c3ccccc3)CC2)no1	.	.	-21	.	.
CCNC(=O)OCCC12CC3CC(CC(C3)C1)C2	.	.	-7	.	.
CNCCC=C1c2ccccc2CCc2ccccc21	38*!	-5	.	1	-2
CN(C)Cc1cc2ccccc2c2c1COC2	32*	-6	-12	1	4
O=C(Cc1ccncc1)NCC[C@H]1CC[C@H](NS(=O)(=O)c2ccccc2Cl)[C@H](CO)O1	-1	12	-3	1	-24
CN1CCN(NC(=O)c2cccc(S(=O)(=O)N3CCCCCC3)c2)CC1	-7	-5	58*	0	-7
Cc1ccc(S(=O)(=O)c2ncccc2[N+](=O)[O-])cc1	3	-4	65*	6	-17
CC(=O)Nc1ccc(NC(=O)C(C)OC(=O)c2ccccc2Sc2ccccc2C#N)cc1 (stereo not given)	96*	-4	-5	3	-22
COC(=O)C1CCN(C2=C(NS(=O)(=O)c3ccc(Cl)cc3)C(=O)c3ccccc3C2=O)CC1	39*	4	11	-3	-3
COc1ccc(CNC(=O)CN2C(=O)NC3(CCCCCC3)C2=O)cc1	-3	-7	62*	0	-9
C[C@@H]1CCCCO[C@@H](CN(C)C(=O)Nc2ccc(C(F)(F)F)cc2)[C@@H](C)CN([C@H](C)CO)C(=O)c2cc(NC(=O)c3ccncc3)ccc2O1	-14	-4	2	0	-50
CC(C)NC(=O)N(C)C[C@@H]1Oc2ccc(N)cc2C(=O)N(C)C[C@H]1C	.	.	13	.	.
COc1ccc(OCc2n(CC(=O)OC3CC(C)CCC3C(C)C)c3ccccc3[n+]2C)cc1 (stereo not given)	?	1	271*	10	49
CSc1cccc(NC(=O)CCCNC(=O)c2ccc(Cl)cc2)c1	-1	-5	6	51*	-2
CC=Cc1ccc2n(c1=O)C[C@H]1[C@H](CO)[C@@H](C(=O)NCC3CC3)[C@@H]2N1Cc1ccccc1 (mixture of isomers)	-15	3	-10	-2	-9

Screens: PubChem, Broad Institute
